Source: ChEMBL document CHEMBL1641569, “Synthetic conjugates of genistein affecting proliferation and mitosis of cancer cells” (Bioorg Med Chem, 2011)
Each block holds one compound with its values, some of them ahead of it. The source made the active and inactive calls. The calls are words filed in the database; no cut-off is given here.

How the values were obtained:
[1] = tested on: HCT-116; assay: Cytotoxicity against human HCT116 cells after 72 hrs by MTT assay; type: functional, cell-based; details: HCT-116, 72 h
[2] = Solubility of the compound at 20 uM
[3] = tested on: HCT-116; assay: Inhibition of mitosis in human HCT116 cells assessed as mitotic index at 20 uM after 24 hrs by fluorescence assay; type: functional
Outline: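 Cells treated 24 h, collected as for cell cycle analysis, cytospun, fixed in cold methanol, stained with 3 µM DAPI; mitotic cells counted among 1000 cells under 40× objective. Mean ± SD from three independent experiments.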

[4] = tested on: HCT-116; assay: Cell cycle arrest in human HCT116 cells assessed as accumulation at G2/M phase at 5 to 20 uM after 24 hrs by propidium iodide staining-based flow cytometry; type: functional
Outline: (§1)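 Subconfluent cultures exposed continuously to compound; floating and trypsinized adherent cells pooled, PBS-washed, fixed in ice-cold 70% ethanol 30 min, RNase (100 µg/mL) treated, stained with propidium iodide, DNA content measured by flow cytometry to give G1, S, G2/M, apoptotic (sub-G1) and polyploid fractions. Experiments repeated at least twice.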

[5] = tested on: HCT-116; assay: Cell cycle arrest in human HCT116 cells assessed as accumulation at G2/M phase after 24 hrs by propidium iodide staining-based flow cytometry; type: functional; outline: as §1

Structure (SMILES): O=c1c(-c2ccc(O)cc2)coc2cc(OCCO)cc(O)c12
IC50 [1]: 25 µM

solubility [2]: Insoluble
Structure (SMILES): CC(=O)OC[C@H]1O[C@@H](O[C@H]2C=C[C@@H](OCCOc3cc(O)c4c(=O)c(-c5ccc(O)cc5)coc4c3)O[C@@H]2COC(C)=O)[C@H](OC(C)=O)[C@@H](OC(C)=O)[C@H]1OC(C)=O
IC50 [1]: > 20 µM

Structure (SMILES): CC(=O)O[C@@H]1C=C[C@H](OCCOc2cc(O)c3c(=O)c(-c4ccc(O)cc4)coc3c2)O[C@H]1C
Activity [3]: 1.3 | IC50 [1]: 9.32 µM | Activity [4]: inactive

Structure (SMILES): CC(=O)OC[C@H]1O[C@@H](O[C@H]2C=C[C@@H](OCCCCCOc3cc(O)c4c(=O)c(-c5ccc(O)cc5)coc4c3)O[C@@H]2COC(C)=O)[C@H](OC(C)=O)[C@@H](OC(C)=O)[C@H]1OC(C)=O
IC50 [1]: > 20 µM

Structure (SMILES): CC(=O)OC[C@H]1O[C@H](OCCCOc2cc(O)c3c(=O)c(-c4ccc(O)cc4)coc3c2)C=C[C@@H]1OC(C)=O
IC50 [1]: 19.9 µM

Structure (SMILES): CC(=O)OC[C@H]1O[C@H](OCCCCCOc2cc(O)c3c(=O)c(-c4ccc(O)cc4)coc3c2)C=C[C@@H]1OC(C)=O
Activity [3]: 5.2 | Activity [5]: Dose-dependent effect | IC50 [1]: 8.45 µM
